Laboratory results: ChEMBL document CHEMBL1148485, “Synthesis and biological evaluation of new selective cytotoxic cyclolignans derived from podophyllotoxin” (J Med Chem, 2004)

Experiments:
[1] = test system: A549; test: In vitro cytotoxicity against A-549 (human lung carcinoma) cell line.; assay type: functional, cell-based; conditions: Homo sapiens, A549
[2] = test system: HeLa; test: Tested for effect of compound on G2/M cell cycle phase and apoptosis in HeLa cells at a dose of 10E-6 for 48 hr; assay type: functional, Homo sapiens
In short: (§1)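 HeLa cells were grown in DMEM with 10% heat-inactivated FCS and 2 mM L-glutamine at 37 °C in 5% CO2. They were exposed to 10^-6 to 10^-8 M for 24, 48 or 72 h. Then (3-5)×10^5 cells were fixed overnight in 70% ethanol at 4 °C, PBS-washed, and given 1 mg/mL RNase A plus 20 µg/mL propidium iodide for 1 h at room temperature. DNA content was read by flow cytometry. Sub-G1 (hypodiploid) % counted as apoptotic. Untreated controls were run in parallel. Representative of three independent experiments.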

[3] = test system: HT-29; test: In vitro cytotoxicity against HT-29 (human colon carcinoma) cell line.; assay type: functional, cell-based; conditions: Homo sapiens, HT-29
[4] = test system: HeLa; test: Tested for effect of compound on Sub-G1 cell cycle phase and apoptosis in HeLa cells at a dose of 10E-6 for 24 hr; assay type: functional, Homo sapiens
In short: (§2)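 HeLa cells grown in DMEM with 10% heat-inactivated FCS, 2 mM L-glutamine, penicillin and gentamicin at 37 °C, 5% CO2. Exposed to compound at 10^-6 to 10^-8 M for 24, 48 or 72 h, untreated controls run in parallel. (3-5) × 10^5 cells fixed overnight in 70% ethanol at 4 °C, then RNase A plus propidium iodide. Phase fractions measured by flow cytometry, with sub-G1 (hypodiploid) cells counted as apoptotic. Three independent experiments.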

[5] = test system: HeLa; test: Tested for effect of compound on Sub-G1 cell cycle phase and apoptosis in HeLa cells at a dose of 10E-6 for 48 hr; assay type: functional, Homo sapiens; in short: as §2
[6] = test system: HeLa; test: Tested for effect of compound on Sub-G1 cell cycle phase and apoptosis in HeLa cells at a dose of 10E-6 for 72 hr; assay type: functional, Homo sapiens; in short: as §2
[7] = test system: HeLa; test: Tested for effect of compound on Sub-G1 cell cycle phase and apoptosis in HeLa cells at a dose of 10E-7 for 24 hr; assay type: functional, Homo sapiens; in short: as §2
[8] = test system: HeLa; test: Tested for effect of compound on Sub-G1 cell cycle phase and apoptosis in HeLa cells at a dose of 10E-7 for 48 hr; assay type: functional, Homo sapiens; in short: as §2
[9] = test system: HeLa; test: Tested for effect of compound on Sub-G1 cell cycle phase and apoptosis in HeLa cells at a dose of 10E-7 for 72 hr; assay type: functional, Homo sapiens; in short: as §2
[10] = test system: HeLa; test: Tested for effect of compound on Sub-G1 cell cycle phase and apoptosis in HeLa cells at a dose of 10E-8 for 24 hr; assay type: functional, Homo sapiens; in short: as §2
[11] = test system: HeLa; test: Tested for effect of compound on Sub-G1 cell cycle phase and apoptosis in HeLa cells at a dose of 10E-8 for 48 hr; assay type: functional, Homo sapiens; in short: as §2
[12] = test system: HeLa; test: Tested for effect of compound on Sub-G1 cell cycle phase and apoptosis in HeLa cells at a dose of 10E-8 for 72 hr; assay type: functional, Homo sapiens; in short: as §2
[13] = test system: HeLa; test: Tested for effect of compound on G2/M cell cycle phase and apoptosis in HeLa cells at a dose of 10E-8 for 24 hr; assay type: functional, Homo sapiens; in short: as §2
[14] = test system: HeLa; test: Tested for effect of compound on G2/M cell cycle phase and apoptosis in HeLa cells at a dose of 10E-8 for 48 hr; assay type: functional, Homo sapiens; in short: as §2
[15] = test system: HeLa; test: Tested for effect of compound on G2/M cell cycle phase and apoptosis in HeLa cells at a dose of 10E-8 for 72 hr; assay type: functional, Homo sapiens; in short: as §2
[16] = test system: HeLa; test: Tested for effect of compound on S cell cycle phase and apoptosis in HeLa cells at a dose of 10E-6 for 24 hr; assay type: functional, Homo sapiens; in short: as §2
[17] = test system: HeLa; test: Tested for effect of compound on S cell cycle phase and apoptosis in HeLa cells at a dose of 10E-6 for 48 hr; assay type: functional, Homo sapiens; in short: as §2
[18] = test system: HeLa; test: Tested for effect of compound on S cell cycle phase and apoptosis in HeLa cells at a dose of 10E-6 for 72 hr; assay type: functional, Homo sapiens; in short: as §2
[19] = test system: HeLa; test: Tested for effect of compound on S cell cycle phase and apoptosis in HeLa cells at a dose of 10E-7 for 24 hr; assay type: functional, Homo sapiens; in short: as §2
[20] = test system: HeLa; test: Tested for effect of compound on S cell cycle phase and apoptosis in HeLa cells at a dose of 10E-7 for 48 hr; assay type: functional, Homo sapiens; in short: as §2
[21] = test system: HeLa; test: Tested for effect of compound on S cell cycle phase and apoptosis in HeLa cells at a dose of 10E-7 for 72 hr; assay type: functional, Homo sapiens; in short: as §2
[22] = test system: HeLa; test: Tested for effect of compound on S cell cycle phase and apoptosis in HeLa cells at a dose of 10E-8 for 24 hr; assay type: functional, Homo sapiens; in short: as §2
[23] = test system: HeLa; test: Tested for effect of compound on S cell cycle phase and apoptosis in HeLa cells at a dose of 10E-8 for 48 hr; assay type: functional, Homo sapiens; in short: as §2
[24] = test system: HeLa; test: Tested for effect of compound on S cell cycle phase and apoptosis in HeLa cells at a dose of 10E-8 for 72 hr; assay type: functional, Homo sapiens; in short: as §2
[25] = test system: HeLa; test: Tested for effect of compound on G0/G1 cell cycle phase and apoptosis in HeLa cells at a dose of 10E-6 for 24 hr; assay type: functional, Homo sapiens; in short: as §1
[26] = test system: HeLa; test: Tested for effect of compound on G0/G1 cell cycle phase and apoptosis in HeLa cells at a dose of 10E-6 for 48 hr; assay type: functional, Homo sapiens; in short: as §1
[27] = test system: HeLa; test: Tested for effect of compound on G0/G1 cell cycle phase and apoptosis in HeLa cells at a dose of 10E-6 for 72 hr; assay type: functional, Homo sapiens; in short: as §1
[28] = test system: HeLa; test: Tested for effect of compound on G0/G1 cell cycle phase and apoptosis in HeLa cells at a dose of 10E-7 for 24 hr; assay type: functional, Homo sapiens; in short: as §1
[29] = test system: HeLa; test: Tested for effect of compound on G0/G1 cell cycle phase and apoptosis in HeLa cells at a dose of 10E-7 for 48 hr; assay type: functional, Homo sapiens; in short: as §1
[30] = test system: HeLa; test: Tested for effect of compound on G0/G1 cell cycle phase and apoptosis in HeLa cells at a dose of 10E-7 for 72 hr; assay type: functional, Homo sapiens; in short: as §1
[31] = test system: HeLa; test: Tested for effect of compound on G0/G1 cell cycle phase and apoptosis in HeLa cells at a dose of 10E-8 for 24 hr; assay type: functional, Homo sapiens; in short: as §1
[32] = test system: HeLa; test: Tested for effect of compound on G0/G1 cell cycle phase and apoptosis in HeLa cells at a dose of 10E-8 for 48 hr; assay type: functional, Homo sapiens; in short: as §1
[33] = test system: HeLa; test: Tested for effect of compound on G0/G1 cell cycle phase and apoptosis in HeLa cells at a dose of 10E-8 for 72 hr; assay type: functional, Homo sapiens; in short: as §1
[34] = test system: HeLa; test: Tested for effect of compound on G2/M cell cycle phase and apoptosis in HeLa cells at a dose of 10E-6 for 24 hr; assay type: functional, Homo sapiens; in short: as §1
[35] = test system: HeLa; test: Tested for effect of compound on G2/M cell cycle phase and apoptosis in HeLa cells at a dose of 10E-6 for 72 hr; assay type: functional, Homo sapiens; in short: as §2
[36] = test system: HeLa; test: Tested for effect of compound on G2/M cell cycle phase and apoptosis in HeLa cells at a dose of 10E-7 for 24 hr; assay type: functional, Homo sapiens; in short: as §2
[37] = test system: HeLa; test: Tested for effect of compound on G2/M cell cycle phase and apoptosis in HeLa cells at a dose of 10E-7 for 48 hr; assay type: functional, Homo sapiens; in short: as §2
[38] = test system: SK-MEL-28; test: Tested in vitro for antineoplastic activity against MEL-28 (human melanoma) tumor cell line; assay type: functional, cell-based
In short: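 MEL-28 cells seeded at 2 × 10^4 cells/well in MEM–10% FCS containing graded compound concentrations. Incubated 4 days at 37 °C, 10% CO2, 98% humidity. Stained with crystal violet and inhibition judged against untreated controls, which were kept in exponential growth. Mean of duplicate wells.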

[39] = Selectivity index is the ratio of IC50 of P-388 cell line to that of HT-29; assay type: functional
[40] = test system: P388; test: Tested in vitro for antineoplastic activity against P-388 (lymphoid neoplasm from DBA/2 mouse) tumor cell line; assay type: functional, cell-based
In short: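 P-388 cells seeded at 1 × 10^4 cells/well in MEM–10% FCS containing graded compound concentrations. Incubated 4 days at 37 °C, 10% CO2, 98% humidity. Inhibition scored by inverted microscopy against untreated controls, which were kept in exponential growth. Mean of duplicate wells.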

[41] = test system: HeLa; test: Tested for effect of compound on G2/M cell cycle phase and apoptosis in HeLa cells at a dose of 10E-7 for 72 hr; assay type: functional, Homo sapiens; in short: as §2

CCn1nccc1/N=C/C1=Cc2cc3c(cc2C(c2cc(OC)c(OC)c(OC)c2)[C@@H]1C(=O)OC)OCO3 (some centres not stated)
IC50 [1]: 960 nM | Activity [2]: 49.4% | IC50 [3]: 48 nM | Activity [4]: 2.1% | Activity [5]: 23.8% | Activity [6]: 39.6% | Activity [7]: 1.8% | Activity [8]: 1.9% | Activity [9]: 5.6% | Activity [10]: 1.3% | Activity [11]: 1.7% | Activity [12]: 2.3% | Activity [13]: 24.1% | Activity [14]: 28.2% | Activity [15]: 25.4% | Activity [16]: 9.6% | Activity [17]: 10.8% | Activity [18]: 8.1% | Activity [19]: 18.3% | Activity [20]: 13% | Activity [21]: 12.3% | Activity [22]: 18.2% | Activity [23]: 14.1% | Activity [24]: 12.2% | Activity [25]: 6.8% | Activity [26]: 16% | Activity [27]: 31.3% | Activity [28]: 55.6% | Activity [29]: 49.5% | Activity [30]: 37.7% | Activity [31]: 56.4% | Activity [32]: 56% | Activity [33]: 60.1% | Activity [34]: 81.5% | Activity [35]: 21% | Activity [36]: 24.3% | Activity [37]: 35.6% | IC50 [38]: 960 nM | Selectivity index [39]: 20 | IC50 [40]: 960 nM | Activity [41]: 44.4%

COC(=O)[C@@H]1C(C=O)=Cc2cc3c(cc2[C@H]1c1cc(OC)c(OC)c(OC)c1)OCO3
IC50 [1]: 120 nM | Activity [2]: 44.8% | IC50 [3]: 12 nM | Activity [4]: 1.1% | Activity [5]: 28.9% | Activity [6]: 58.9% | Activity [7]: 1.4% | Activity [8]: 10.9% | Activity [9]: 50.1% | Activity [10]: 1.4% | Activity [11]: 1.5% | Activity [12]: 3.1% | Activity [13]: 24.3% | Activity [14]: 29.7% | Activity [15]: 39.3% | Activity [16]: 1.7% | Activity [17]: 9.3% | Activity [18]: 17.5% | Activity [19]: 10.4% | Activity [20]: 9.7% | Activity [21]: 17.3% | Activity [22]: 16.2% | Activity [23]: 10.1% | Activity [24]: 10.2% | Activity [25]: 1.2% | Activity [26]: 17% | Activity [27]: 14.1% | Activity [28]: 8.1% | Activity [29]: 11.2% | Activity [30]: 15.1% | Activity [31]: 58.1% | Activity [32]: 58.7% | Activity [33]: 47.4% | Activity [34]: 96% | Activity [35]: 9.5% | Activity [36]: 80.1% | Activity [37]: 68.2% | IC50 [38]: 230 nM | Selectivity index [39]: 19 | IC50 [40]: 230 nM | Activity [41]: 17.5%
